Measurements published in ChEMBL document CHEMBL1629439, “High-throughput identification of antibacterials against methicillin-resistant Staphylococcus aureus (MRSA) and the transglycosylase” (Bioorg Med Chem, 2010).
≈ marks a conversion by molar mass, not a printed value.

Key:
Staphylococcus aureus [1] = experiment: Antimicrobial activity against methicillin-resistant Staphylococcus aureus isolate NTUH4722 after 18 to 24 hrs by alamar blue assay; type: functional
Method in brief: (§1)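 Broth microdilution per NCCLS standard, Mueller-Hinton broth, 8-point twofold dilutions; exponentially growing cells at 5 10^5 cells/ml with compound, 18–24 h at 37 C; 20% Alamar blue added, fluorescence read; MIC90 taken as lowest concentration preventing at least 90% growth.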

Staphylococcus aureus [2] = experiment: Antimicrobial activity against oxacillin- and methicillin-resistant Staphylococcus aureus isolate Sa-OXA-R2 after 18 to 24 hrs by alamar blue assay; type: functional; method in brief: as §1
Staphylococcus aureus [3] = experiment: Antimicrobial activity against methicillin-resistant Staphylococcus aureus ATCC 33592 after 18 to 24 hrs by alamar blue assay; type: functional; conditions: Staphylococcus aureus, ATCC 33592; read-out: MIC; method in brief: as §1
Staphylococcus aureus [4] = experiment: Antimicrobial activity against Staphylococcus aureus ATCC 29213 after 18 to 24 hrs by alamar blue assay
Acinetobacter baumannii = experiment: Antimicrobial activity against Acinetobacter baumannii ATCC 49139 after 18 to 24 hrs by alamar blue assay; type: functional; conditions: Acinetobacter baumannii, ATCC 49139; read-out: MIC
Method in brief: (§2)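 Broth microdilution per NCCLS in Mueller-Hinton broth, 8-point twofold dilutions, 384-well format. Exponential-phase cells at 5 × 10^5 cells/ml incubated with compound 18–24 h at 37 °C, then 20% Alamar blue added and fluorescence read. MIC90 taken as the lowest concentration preventing at least 90% bacterial growth.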

[5] = test system: Stenotrophomonas maltophilia; experiment: Antimicrobial activity against Stenotrophomonas maltophilia ATCC 13637 after 18 to 24 hrs by alamar blue assay; type: functional; conditions: Stenotrophomonas maltophilia, ATCC 13637; read-out: MIC; method in brief: as §2
[6] = test system: Mycolicibacterium smegmatis; experiment: Antimicrobial activity against Mycobacterium smegmatis BCRC 11565 after 18 to 24 hrs by alamar blue assay; type: functional; conditions: Mycolicibacterium smegmatis, BCRC 11565; read-out: MIC; method in brief: as §2
Pseudomonas aeruginosa = experiment: Antimicrobial activity against Pseudomonas aeruginosa ATCC 25619 after 18 to 24 hrs by alamar blue assay; type: functional; conditions: Pseudomonas aeruginosa, ATCC 25619; read-out: MIC; method in brief: as §2
Escherichia coli = experiment: Antimicrobial activity against Escherichia coli ATCC […] after 18 to 24 hrs by alamar blue assay; type: functional; conditions: Escherichia coli; read-out: MIC; method in brief: as §2
Serratia marcescens = experiment: Antimicrobial activity against Serratia marcescens ATCC 14756 after 18 to 24 hrs by alamar blue assay; type: functional; conditions: Serratia marcescens, ATCC 14756; read-out: MIC; method in brief: as §2
Bacillus subtilis = experiment: Antimicrobial activity against Bacillus subtilis ATCC 23857 after 18 to 24 hrs by alamar blue assay; type: functional; method in brief: as §2

Structure (SMILES)	MIC (Staphylococcus aureus [1])	MIC (Staphylococcus aureus [2])	MIC (Staphylococcus aureus [3])	MIC (Staphylococcus aureus [4])	MIC (Acinetobacter baumannii)	MIC [5]	MIC [6]	MIC (Pseudomonas aeruginosa)	MIC (Escherichia coli)	MIC (Serratia marcescens)	MIC (Bacillus subtilis)
Cn1c(/C=C/c2ccc([N+](=O)[O-])o2)nc2ccccc2c1=O	1 µg/mL (≈ 3.36 µM)	0.5 µg/mL (≈ 1.68 µM)	2 µg/mL (≈ 6.73 µM)	1 µg/mL (≈ 3.36 µM)	> 256 µg/mL	> 256 µg/mL	1 µg/mL (≈ 3.36 µM)	2 µg/mL (≈ 6.73 µM)	16 µg/mL (≈ 53.8 µM)	> 256 µg/mL	< 0.03 µg/mL
CSc1nc2ccc(NC(=O)c3ccc([N+](=O)[O-])o3)cc2s1	1 µg/mL (≈ 2.98 µM)	1 µg/mL (≈ 2.98 µM)	1 µg/mL (≈ 2.98 µM)	1 µg/mL (≈ 2.98 µM)	12 µg/mL (≈ 35.8 µM)	32 µg/mL (≈ 95.4 µM)	0.5 µg/mL (≈ 1.49 µM)	128 µg/mL (≈ 382 µM)	256 µg/mL (≈ 763 µM)	32 µg/mL (≈ 95.4 µM)	0.06 µg/mL (≈ 0.179 µM)
Cc1c(CC(=O)N2CCC[C@H]2C(=O)O)c(=O)oc2c(C)c3occ(-c4ccc(F)cc4)c3cc12	0.6 µg/mL (≈ 1.29 µM)	0.6 µg/mL (≈ 1.29 µM)	1.25 µg/mL (≈ 2.7 µM)	0.6 µg/mL (≈ 1.29 µM)	> 256 µg/mL	> 256 µg/mL	1 µg/mL (≈ 2.16 µM)	> 256 µg/mL	> 256 µg/mL	> 256 µg/mL	> 64 µg/mL
CCCc1ccc(C)c(Oc2ccc(Cl)cc2NC(=O)c2cc(Cl)cc(Br)c2O)c1	0.06 µg/mL (≈ 0.118 µM)	0.06 µg/mL (≈ 0.118 µM)	0.125 µg/mL (≈ 0.245 µM)	0.25 µg/mL (≈ 0.491 µM)	16 µg/mL (≈ 31.4 µM)	16 µg/mL (≈ 31.4 µM)	0.5 µg/mL (≈ 0.982 µM)	16 µg/mL (≈ 31.4 µM)	8 µg/mL (≈ 15.7 µM)	16 µg/mL (≈ 31.4 µM)	< 0.03 µg/mL
NC(=O)c1ccsc1NC(=O)c1ccc([N+](=O)[O-])o1	0.25 µg/mL (≈ 0.889 µM)	0.25 µg/mL (≈ 0.889 µM)	0.25 µg/mL (≈ 0.889 µM)	2 µg/mL (≈ 7.11 µM)	12 µg/mL (≈ 42.7 µM)	32 µg/mL (≈ 114 µM)	0.5 µg/mL (≈ 1.78 µM)	128 µg/mL (≈ 455 µM)	256 µg/mL (≈ 910 µM)	32 µg/mL (≈ 114 µM)	0.06 µg/mL (≈ 0.213 µM)
CCCCN(C)S(=O)(=O)c1ccc(C(=O)Nc2nnc(-c3cccc(OC)c3)o2)cc1	16 µg/mL (≈ 36 µM)	32 µg/mL (≈ 72 µM)	8 µg/mL (≈ 18 µM)	4 µg/mL (≈ 9 µM)	> 256 µg/mL	> 256 µg/mL	0.5 µg/mL (≈ 1.12 µM)	> 256 µg/mL	> 256 µg/mL	> 256 µg/mL	0.5 µg/mL (≈ 1.12 µM)
CNC(=O)c1ccsc1NC(=O)c1ccc([N+](=O)[O-])o1	0.5 µg/mL (≈ 1.69 µM)	0.5 µg/mL (≈ 1.69 µM)	0.5 µg/mL (≈ 1.69 µM)	2 µg/mL (≈ 6.77 µM)	12 µg/mL (≈ 40.6 µM)	32 µg/mL (≈ 108 µM)	0.5 µg/mL (≈ 1.69 µM)	128 µg/mL (≈ 433 µM)	256 µg/mL (≈ 867 µM)	32 µg/mL (≈ 108 µM)	0.06 µg/mL (≈ 0.203 µM)
CCc1cc(O)nc(N2NC(C)=CC2NC(=O)c2ccccc2Cl)n1 (stereo unspecified)	1.2 µg/mL (≈ 3.34 µM)	1.2 µg/mL (≈ 3.34 µM)	1.2 µg/mL (≈ 3.34 µM)	1.2 µg/mL (≈ 3.34 µM)	> 256 µg/mL	> 256 µg/mL	0.25 µg/mL (≈ 0.695 µM)	> 256 µg/mL	> 256 µg/mL	> 256 µg/mL	0.25 µg/mL (≈ 0.695 µM)
Cc1c(CC(=O)N2CCC[C@H]2C(=O)O)c(=O)oc2c(C)c3occ(-c4ccc(Cl)cc4)c3cc12	0.3 µg/mL (≈ 0.625 µM)	0.6 µg/mL (≈ 1.25 µM)	0.3 µg/mL (≈ 0.625 µM)	0.3 µg/mL (≈ 0.625 µM)	> 256 µg/mL	> 256 µg/mL	1 µg/mL (≈ 2.08 µM)	> 256 µg/mL	> 256 µg/mL	> 256 µg/mL	> 64 µg/mL
CC(C)N1C(=O)/C(=C/c2ccc([N+](=O)[O-])o2)SC1=S	2 µg/mL (≈ 6.7 µM)	1 µg/mL (≈ 3.35 µM)	1 µg/mL (≈ 3.35 µM)	0.25 µg/mL (≈ 0.838 µM)	> 256 µg/mL	> 256 µg/mL	1 µg/mL (≈ 3.35 µM)	2 µg/mL (≈ 6.7 µM)	16 µg/mL (≈ 53.6 µM)	> 256 µg/mL	< 0.03 µg/mL
O=C(Nc1nnc(-c2ccc(Br)cc2)o1)c1cccc(C(F)(F)F)c1	0.5 µg/mL (≈ 1.21 µM)	0.125 µg/mL (≈ 0.303 µM)	1 µg/mL (≈ 2.43 µM)	1 µg/mL (≈ 2.43 µM)	> 256 µg/mL	> 256 µg/mL	0.5 µg/mL (≈ 1.21 µM)	> 256 µg/mL	> 256 µg/mL	> 256 µg/mL	0.5 µg/mL (≈ 1.21 µM)
